Our source for the MIC values is ChEMBL document CHEMBL1806444, “Synthesis of new chalcone derivatives bearing 2,4-thiazolidinedione and benzoic acid moieties as potential anti-bacterial agents” (2011).

Converted amounts (≈) assume the structure as drawn. Some results are limits rather than exact numbers.

Type in all cases: functional
Experiment [1] relates to Escherichia coli. Description: Antibacterial activity against 10^5 CFU/mL Escherichia coli 1682 assessed as inhibition of bacterial growth after 24 hrs by microtiter enzyme-linked immunosorbent assay. The note with it: Escherichia coli, 1682, 24 h.
In experiment [2] the test system is Staphylococcus aureus. Nature of the experiment: Antibacterial activity against 10^5 CFU/mL Staphylococcus aureus KCTC 503 assessed as inhibition of bacterial growth after 24 hrs by microtiter enzyme-linked immunosorbent assay. Conditions: KCTC 503, 24 h.
In experiment [3] the test system is Staphylococcus aureus. Description: Antibacterial activity against 10^5 CFU/mL Staphylococcus aureus RN4220 assessed as inhibition of bacterial growth after 24 hrs by microtiter enzyme-linked immunosorbent assay. The note with it: RN4220, 24 h.
Experiment [4] has as its system Escherichia coli. Nature of the experiment: Antibacterial activity against 10^5 CFU/mL Escherichia coli 1356 assessed as inhibition of bacterial growth after 24 hrs by microtiter enzyme-linked immunosorbent assay. Conditions: Escherichia coli, 1356, 24 h.
Experiment [5] has as its system Staphylococcus aureus. Nature of the experiment: Antibacterial activity against 10^5 CFU/mL quinolone-resistant Staphylococcus aureus CCARM 3505 assessed as inhibition of bacterial growth after 24 hrs by microtiter enzyme-linked immunosorbent assay. Conditions: CCARM 3505, 24 h. In short, it runs like this: (§1)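 Broth microdilution MIC. Bacteria grown to mid-log phase in Mueller-Hinton broth, diluted 1000-fold, and inoculated at 10⁵ CFU/mL in MHB, 0.2 mL/well in 96-well plates. Compounds dissolved in DMSO, final DMSO not exceeding 0.05%, in serial dilutions. Oxacillin and norfloxacin served as positive controls. MIC is the lowest concentration giving complete growth inhibition after 24 h at 37 °C.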

Experiment [6] relates to Staphylococcus aureus. Description: Antibacterial activity against 10^5 CFU/mL methicillin-resistant Staphylococcus aureus CCARM 3167 assessed as inhibition of bacterial growth after 24 hrs by microtiter enzyme-linked immunosorbent assay. Conditions: CCARM 3167, 24 h. In short, it runs like this: as §1
Experiment [7] relates to Staphylococcus aureus. Description: Antibacterial activity against 10^5 CFU/mL methicillin-resistant Staphylococcus aureus CCARM 3506 assessed as inhibition of bacterial growth after 24 hrs by microtiter enzyme-linked immunosorbent assay. The note with it: CCARM 3506, 24 h. Summed up: as §1
Experiment [8] concerns Staphylococcus aureus. Nature of the experiment: Antibacterial activity against 10^5 CFU/mL quinolone-resistant Staphylococcus aureus CCARM 3519 assessed as inhibition of bacterial growth after 24 hrs by microtiter enzyme-linked immunosorbent assay. The note with it: CCARM 3519, 24 h. In short, it runs like this: as §1

Regarding `COC(=O)c1ccc(CN2C(=O)S/C(=C\c3ccc(/C=C/C(=O)c4ccccc4Br)cc3)C2=O)cc1`, the MIC with Escherichia coli [1], with Staphylococcus aureus [2], in the experiment with Staphylococcus aureus [3] and in the experiment with Escherichia coli [4] was over 64 µg/mL each time.

For `O=C(O)c1ccc(CN2C(=O)S/C(=C\c3ccc(/C=C/C(=O)c4ccc(Cl)cc4Cl)cc3)C2=O)cc1`, the MIC with Escherichia coli [1], in the experiment with Staphylococcus aureus [2], in the experiment with Staphylococcus aureus [3] and in the experiment on Escherichia coli [4] was over 64 µg/mL throughout.

On to `O=C(O)c1ccc(CN2C(=O)S/C(=C\c3ccc(/C=C/C(=O)c4cccc(O)c4)cc3)C2=O)cc1`, for which the MIC (as a rule, the lowest concentration that inhibits growth of the organism) is over 64 µg/mL in the experiment on Escherichia coli [1]; 2 µg/mL (≈ 4.12 µM) with Staphylococcus aureus [5]; 1 µg/mL (≈ 2.06 µM) in the experiment on Staphylococcus aureus [6]; 4 µg/mL (≈ 8.24 µM) in the experiment on Staphylococcus aureus [2]; 2 µg/mL (≈ 4.12 µM) in the experiment on Staphylococcus aureus [3]; 1 µg/mL (≈ 2.06 µM) in the experiment on Staphylococcus aureus [7]. Also, the MIC in the experiment with Staphylococcus aureus [8] is 2 µg/mL (≈ 4.12 µM); in the experiment on Escherichia coli [4], over 64 µg/mL.

Regarding `O=C(O)c1ccc(CN2C(=O)S/C(=C\c3ccc(/C=C/C(=O)c4ccc5ccccc5c4)cc3)C2=O)cc1`, the MIC in the experiment on Escherichia coli [1], in the experiment on Staphylococcus aureus [2], in the experiment with Staphylococcus aureus [3] and with Escherichia coli [4] was over 64 µg/mL in each case.

Consider `COC(=O)c1ccc(CN2C(=O)S/C(=C\c3ccc(/C=C/C(=O)c4ccc(C)cc4)cc3)C2=O)cc1`, for which the MIC with Escherichia coli [1], in the experiment on Staphylococcus aureus [2], in the experiment on Staphylococcus aureus [3] and in the experiment with Escherichia coli [4] was over 64 µg/mL each time.

As to `COC(=O)c1ccc(CN2C(=O)S/C(=C\c3ccc(/C=C/C(=O)c4cccc(Br)c4)cc3)C2=O)cc1`, the MIC with Escherichia coli [1], with Staphylococcus aureus [2], in the experiment on Staphylococcus aureus [3] and in the experiment with Escherichia coli [4] was over 64 µg/mL each time.

`COC(=O)c1ccc(CN2C(=O)S/C(=C\c3ccc(/C=C/C(=O)c4ccccc4F)cc3)C2=O)cc1`: the MIC with Escherichia coli [1], in the experiment with Staphylococcus aureus [2], with Staphylococcus aureus [3] and in the experiment on Escherichia coli [4] was over 64 µg/mL in each case.

On to `COC(=O)c1ccc(CN2C(=O)S/C(=C\c3ccc(/C=C/C(=O)c4ccc(Cl)cc4)cc3)C2=O)cc1`, for which the MIC with Escherichia coli [1], with Staphylococcus aureus [2], in the experiment on Staphylococcus aureus [3] and with Escherichia coli [4] was over 64 µg/mL in each case.

Consider `COC(=O)c1ccc(CN2C(=O)S/C(=C\c3ccc(/C=C/C(=O)c4cccc(Cl)c4)cc3)C2=O)cc1`, for which the MIC in the experiment on Escherichia coli [1], in the experiment with Staphylococcus aureus [2], in the experiment on Staphylococcus aureus [3] and in the experiment with Escherichia coli [4] was over 64 µg/mL throughout.

Regarding `Cc1ccc(C(=O)/C=C/c2ccc(/C=C3\SC(=O)N(Cc4ccc(C(=O)O)cc4)C3=O)cc2)c(C)c1`, the MIC in the experiment with Escherichia coli [1], in the experiment on Staphylococcus aureus [2], in the experiment on Staphylococcus aureus [3] and with Escherichia coli [4] was over 64 µg/mL throughout.

With `COC(=O)c1ccc(CN2C(=O)S/C(=C\c3ccc(/C=C/C(=O)c4ccccc4OC)cc3)C2=O)cc1`, the MIC with Escherichia coli [1], in the experiment with Staphylococcus aureus [2], with Staphylococcus aureus [3] and in the experiment on Escherichia coli [4] was over 64 µg/mL in each case.

On to `COC(=O)c1ccc(CN2C(=O)S/C(=C\c3ccc(/C=C/C(=O)c4ccccc4Cl)cc3)C2=O)cc1`, for which the MIC in the experiment on Escherichia coli [1], with Staphylococcus aureus [2], in the experiment on Staphylococcus aureus [3] and with Escherichia coli [4] was over 64 µg/mL each time.

On to `COC(=O)c1ccc(CN2C(=O)S/C(=C\c3ccc(/C=C/C(=O)c4ccc(Br)cc4)cc3)C2=O)cc1`, for which the MIC in the experiment on Escherichia coli [1], in the experiment with Staphylococcus aureus [2], in the experiment on Staphylococcus aureus [3] and in the experiment with Escherichia coli [4] was over 64 µg/mL in each case.

With `COc1ccc(C(=O)/C=C/c2ccc(/C=C3\SC(=O)N(Cc4ccc(C(=O)O)cc4)C3=O)cc2)cc1`, the MIC in the experiment with Escherichia coli [1], with Staphylococcus aureus [2], in the experiment on Staphylococcus aureus [3] and with Escherichia coli [4] was over 64 µg/mL throughout.

On to `O=C(O)c1ccc(CN2C(=O)S/C(=C\c3ccc(/C=C/C(=O)c4ccc(Cl)cc4)cc3)C2=O)cc1`, for which the MIC in the experiment on Escherichia coli [1], with Staphylococcus aureus [2], with Staphylococcus aureus [3] and in the experiment on Escherichia coli [4] was over 64 µg/mL each time.

On to `O=C(O)c1ccc(CN2C(=O)S/C(=C\c3ccc(/C=C/C(=O)c4ccc(F)cc4)cc3)C2=O)cc1`, for which the MIC in the experiment with Escherichia coli [1], in the experiment on Staphylococcus aureus [2], in the experiment on Staphylococcus aureus [3] and with Escherichia coli [4] was over 64 µg/mL throughout.

As for `O=C(O)c1ccc(CN2C(=O)S/C(=C\c3ccc(/C=C/C(=O)c4ccccc4O)cc3)C2=O)cc1`, the MIC in the experiment with Escherichia coli [1], with Staphylococcus aureus [2], in the experiment on Staphylococcus aureus [3] and with Escherichia coli [4] was over 64 µg/mL each time.

Turning to `COC(=O)c1ccc(CN2C(=O)S/C(=C\c3ccc(/C=C/C(=O)c4cccc(O)c4)cc3)C2=O)cc1`, the MIC with Escherichia coli [1], in the experiment on Staphylococcus aureus [2], with Staphylococcus aureus [3] and in the experiment on Escherichia coli [4] was over 64 µg/mL in each case.

In the case of `COC(=O)c1ccc(CN2C(=O)S/C(=C\c3ccc(/C=C/C(=O)c4ccc5ccccc5c4)cc3)C2=O)cc1`, the MIC in the experiment with Escherichia coli [1], in the experiment with Staphylococcus aureus [2], in the experiment on Staphylococcus aureus [3] and in the experiment with Escherichia coli [4] was over 64 µg/mL in each case.

Regarding `COC(=O)c1ccc(CN2C(=O)S/C(=C\c3ccc(/C=C/C(=O)c4ccccc4)cc3)C2=O)cc1`, the MIC in the experiment on Escherichia coli [1], in the experiment with Staphylococcus aureus [2], in the experiment with Staphylococcus aureus [3] and in the experiment with Escherichia coli [4] was over 64 µg/mL throughout.

Take `O=C(O)c1ccc(CN2C(=O)S/C(=C\c3ccc(/C=C/C(=O)c4ccc(Br)cc4)cc3)C2=O)cc1`: the MIC in the experiment with Escherichia coli [1], with Staphylococcus aureus [2], in the experiment on Staphylococcus aureus [3] and in the experiment on Escherichia coli [4] was over 64 µg/mL in each case.

Turning to `O=C(O)c1ccc(CN2C(=O)S/C(=C\c3ccc(/C=C/C(=O)c4ccccc4F)cc3)C2=O)cc1`, the MIC in the experiment on Escherichia coli [1], in the experiment with Staphylococcus aureus [2], with Staphylococcus aureus [3] and in the experiment with Escherichia coli [4] was over 64 µg/mL in each case.

Turning to `COC(=O)c1ccc(CN2C(=O)S/C(=C\c3ccc(/C=C/C(=O)c4ccc(O)cc4)cc3)C2=O)cc1`, the MIC with Escherichia coli [1], with Staphylococcus aureus [2], with Staphylococcus aureus [3] and with Escherichia coli [4] was over 64 µg/mL in each case.

As to `O=C(O)c1ccc(CN2C(=O)S/C(=C\c3ccc(/C=C/C(=O)c4cccc(Br)c4)cc3)C2=O)cc1`, the MIC in the experiment on Escherichia coli [1], in the experiment with Staphylococcus aureus [2], in the experiment on Staphylococcus aureus [3] and with Escherichia coli [4] was over 64 µg/mL each time.

With `COC(=O)c1ccc(CN2C(=O)S/C(=C\c3ccc(/C=C/C(=O)c4ccc(F)cc4)cc3)C2=O)cc1`, the MIC in the experiment with Escherichia coli [1], with Staphylococcus aureus [2], in the experiment with Staphylococcus aureus [3] and with Escherichia coli [4] was over 64 µg/mL throughout.

On to `COc1cccc(C(=O)/C=C/c2ccc(/C=C3\SC(=O)N(Cc4ccc(C(=O)O)cc4)C3=O)cc2)c1`, for which the MIC with Escherichia coli [1], with Staphylococcus aureus [2], in the experiment with Staphylococcus aureus [3] and with Escherichia coli [4] was over 64 µg/mL each time.

With `Cc1ccc(C(=O)/C=C/c2ccc(/C=C3\SC(=O)N(Cc4ccc(C(=O)O)cc4)C3=O)cc2)cc1`, the MIC with Escherichia coli [1], with Staphylococcus aureus [2], in the experiment on Staphylococcus aureus [3] and in the experiment with Escherichia coli [4] was over 64 µg/mL throughout.

On to `O=C(O)c1ccc(CN2C(=O)S/C(=C\c3ccc(/C=C/C(=O)c4cccc(Cl)c4)cc3)C2=O)cc1`, for which the MIC with Escherichia coli [1], in the experiment with Staphylococcus aureus [2], with Staphylococcus aureus [3] and with Escherichia coli [4] was over 64 µg/mL each time.

Regarding `COC(=O)c1ccc(CN2C(=O)S/C(=C\c3ccc(/C=C/C(=O)c4cccc(OC)c4)cc3)C2=O)cc1`, the MIC in the experiment on Escherichia coli [1], in the experiment with Staphylococcus aureus [2], in the experiment on Staphylococcus aureus [3] and in the experiment on Escherichia coli [4] was over 64 µg/mL each time.

`COC(=O)c1ccc(CN2C(=O)S/C(=C\c3ccc(/C=C/C(=O)c4ccc(C)cc4C)cc3)C2=O)cc1`: the MIC in the experiment on Escherichia coli [1], in the experiment with Staphylococcus aureus [2], in the experiment on Staphylococcus aureus [3] and with Escherichia coli [4] was over 64 µg/mL throughout.

Regarding `COC(=O)c1ccc(CN2C(=O)S/C(=C\c3ccc(/C=C/C(=O)c4ccc(OC)cc4)cc3)C2=O)cc1`, the MIC in the experiment with Escherichia coli [1], with Staphylococcus aureus [2], with Staphylococcus aureus [3] and in the experiment with Escherichia coli [4] was over 64 µg/mL throughout.

As for `COC(=O)c1ccc(CN2C(=O)S/C(=C\c3ccc(/C=C/C(=O)c4ccccc4O)cc3)C2=O)cc1`, the MIC in the experiment with Escherichia coli [1], in the experiment with Staphylococcus aureus [2], in the experiment with Staphylococcus aureus [3] and in the experiment on Escherichia coli [4] was over 64 µg/mL throughout.

`COC(=O)c1ccc(CN2C(=O)S/C(=C\c3ccc(/C=C/C(=O)c4ccc(Cl)cc4Cl)cc3)C2=O)cc1`: the MIC in the experiment on Escherichia coli [1], in the experiment on Staphylococcus aureus [2], in the experiment with Staphylococcus aureus [3] and in the experiment on Escherichia coli [4] was over 64 µg/mL each time.

`O=C(O)c1ccc(CN2C(=O)S/C(=C\c3ccc(/C=C/C(=O)c4ccc(O)cc4)cc3)C2=O)cc1`: the MIC with Escherichia coli [1], in the experiment on Staphylococcus aureus [2], with Staphylococcus aureus [3] and in the experiment on Escherichia coli [4] was over 64 µg/mL each time.
